Measured values pooled from the literature.
Compare with care: the assays were run in different laboratories.
Target: Cyclin-dependent kinase-like 3 (CDKL3, Homo sapiens, UniProt Q8IVW4)

Structure (SMILES) | test | conditions | remaining binding
F[C@@H]1CCN(c2nccc(-c3cnn4ncccc34)n2)C1 | binding | 1 µM | 100%
O=C(NCCCN1CCOCC1)c1ccc(Nc2nccc(-c3cc4ccccc4s3)n2)cc1 | binding, competition with immobilised ligand | 1 µM | 89%
CC(C)(O)c1cncc(-c2nc3ccc(F)cc3n2C2CC2)c1 | cell-free assay, competition with immobilised ligand | 1 µM | 84%
CCN1CCN(Cc2ccc(C(=O)Nc3ccc(C)c(Oc4ccc5c(c4)CC(=O)N5)c3)cc2C(F)(F)F)CC1 | binding, competition with immobilised ligand | 1 µM | 86%
CNC(=O)[C@@H]1CC[C@@H](n2c(-c3ccc4cnccc4c3)nc3ccc(C(=O)NCc4cccc(C(N)=O)c4)cc32)C1 | binding, competition with immobilised ligand | 1 µM | 96%
c1cnn2ncc(-c3ccnc(N4CCC45COC5)n3)c2c1 | binding | 1 µM | 93%
Cc1cc(NC(=O)c2cccc(S(F)(F)(F)(F)F)c2)cc(-n2ccn3nc(-c4cccnc4)cc23)c1 | cell-free assay, competition with immobilised ligand | 1 µM | 100%
COc1cnc(Nc2cccc(S(N)(=O)=O)c2)nc1N1CCN(c2ccccc2)C(=O)C1 | binding, competition with immobilised ligand | 1 µM | 99%
COc1ccnn2ncc(-c3ccnc(N(C)C)n3)c12 | binding | 1 µM | 94%
O=C(Nc1c[nH]nc1C(=O)NC1CCNCC1)c1cc(F)cc(F)c1 | binding, competition with immobilised ligand | 1 µM | 100%
CCCCN(CCCC)C(=O)CN1C[C@H](c2cc(OC)c3c(c2)OCO3)[C@@H](C(=O)O)[C@@H]1CC(C)(C)CCC | cell-free assay, competition with immobilised ligand | 1 µM | 100%
c1cncc(-c2cccc(Nc3nccc(NC4CCCCC4)n3)c2)c1 | binding, competition with immobilised ligand | 10 µM | 100%
O=C(c1ccc(Nc2ncc(Cl)c(-c3cc4ccccc4s3)n2)cc1)N1CCC(N2CCCC2)CC1 | binding, competition with immobilised ligand | 1 µM | 47%
CN(C)CC#Cc1ccc(OCCCc2sc(N3CCc4cccc(C(=O)Nc5nc6ccccc6s5)c4C3)nc2C(=O)O)c(F)c1 | cell-free assay, competition with immobilised ligand | 1 µM | 100%
Cc1cnc(Nc2ccc(C(=O)N3CCC(N4CCCC4)CC3)cc2)nc1-c1cc2ccccc2s1 | binding, competition with immobilised ligand | 1 µM | 89%
C[C@H]1CCN(c2nccc(-c3cnn4ncccc34)n2)C1 | binding | 1 µM | 85%
CNCc1ccccc1-c1csc([C@H](C)Nc2nc(C)nc3cc(OC)c(OC)cc23)c1 | cell-free assay, competition with immobilised ligand | 1 µM | 97%
COc1ncc2cc3ccccc3nc2c1C#N | binding, competition with immobilised ligand | 5 µM | 85%
N[C@H]1CCN(c2nccc(-c3cnn4ncccc34)n2)C1 | binding | 1 µM | 100%
Cn1nc(C(=O)NCc2ccc(C(=O)O)cc2)cc1-c1ccc2[nH]ccc2c1 | cell-free assay, competition with immobilised ligand | 0.1 µM | 100%
